Our source for the growth inhibition values is PubChem BioAssay AID685 (PCMD, 2007).

The campaign covered roughly 30,000 compounds. About 80 (0.3%) were called active.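 How the source made its calls: active means mutant and wild-type yeast strains alike exhibit over 30% growth inhibition; inconclusive means a strain exceeds 50% while the second remains under 30%; inactive means the rest.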 The entries come from a sample that favours actives as a whole.

This test can be described thus: S. cerevisiae growth inhibition, turbidity – wild-type and eIF2Bepsilon R284H mutant, A595, cytotoxicity control for eIF2B function restoration project, primary screen (AID 685).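 Further: 0% = untreated cell controls and 100% = YPD media blanks without cells.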 The settings on record: 16 h, stronger effect = higher value, screened at 25 µM (by protocol). Summed up: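 System – wild-type and eIF2Bepsilon-R284H mutant S. cerevisiae, screened separately · Measured by – absorbance at 595 nm (turbidity) · Timing – 16 h compound exposure during growth at 30 °C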

The mark [1] stands for this setting: S. cerevisiae eIF2Bepsilon-R284H mutant growth.

Consider `COc1cc2c(cc1OC)C(C(C)C)=NC(C)(C)C2`, for which the growth inhibition under setting [1] is 3.13% and the growth inhibition (S. cerevisiae wild-type growth) was 7.59% (inactive).
Taken in the same sequence, the figures for `CC(c1ccco1)N(C(=O)COc1ccccc1[N+](=O)[O-])c1ccccn1` (stereo unspecified) were -23.8% and -11% (inactive).
Taken in the same sequence, the figures for `CCOc1ccc(S(=O)(=O)NCCSc2ccccc2)cc1` were 12.5% and 10% (inactive).
On to `O=C(c1cccc(F)c1)N1CCC(O)(c2cccnc2)CC1`, for which the growth inhibition was -27.3% under setting [1] and 1.72% (inactive) (S. cerevisiae wild-type growth).
Consider `CCC(=NC1CC(C)(C)NC(C)(C)C1)C1=C(O)CC(C)(C)CC1=O`, for which the growth inhibition was 14.8% under setting [1] and 23.3% (inactive) (S. cerevisiae wild-type growth).
With `CC(C)NC(=O)C(=O)NCCN1CCN(S(=O)(=O)c2ccc(Cl)cc2)CC1`, the growth inhibition by setting is: under setting [1], 7.69%; (S. cerevisiae wild-type growth) 7.31% (inactive).
The corresponding values for `Cc1ccc(-c2cc(C(=O)NCC3CCCO3)c3ccccc3n2)o1` (stereo unspecified) are -6.45% and 6.79% (inactive).
The corresponding values for `CN(Cc1ccccc1)C(=O)COc1ccccc1` are 16.7% and 1.03% (inactive).
The corresponding values for `Cc1ccc(S(=O)(=O)NC(=O)COc2ccccc2C)cc1` are 10.5% and 6.06% (inactive).
For the compound `Cc1ccoc1C(=O)Nc1cccc(Oc2ccccc2)c1`, the growth inhibition is 20% under setting [1] and 20.3% (inactive) (S. cerevisiae wild-type growth).
With `O=C(O)CCC(=O)NCc1ccc(C(=O)O)cc1`, the growth inhibition was 16.7% under setting [1] and 9.62% (inactive) (S. cerevisiae wild-type growth).
Turning to `CCN(CC)C(=O)CSc1nnc(C2CCCCC2)o1`, the growth inhibition under setting [1] was 6.82% and the growth inhibition (S. cerevisiae wild-type growth) was 9.66% (inactive).
The corresponding values for `CC(C)Oc1ccc(Oc2ccc(C(F)(F)F)cn2)cc1` are 7.69% and 6% (inactive).
In the case of `CCOCCOCCC(C(=O)O)P(=O)(c1ccccc1)c1ccccc1` (stereo unspecified), the growth inhibition reads like this: under setting [1], 16.7%; (S. cerevisiae wild-type growth) 13.8% (inactive).
The corresponding values for `CC(=O)Nc1cccc(Oc2cc(C#N)c(C#N)cc2N2CCOCC2)c1` are -4.55% and -7.1% (inactive).
Taken in the same sequence, the figures for `CCCCOc1ccc(C(=O)NCc2ccncc2)cc1` were 18.6% and 33.8% (inactive).
The corresponding values for `CC(=O)OC(C(=O)NC1CCCCC1)c1ccccc1` (stereo unspecified) are 0% and 11% (inactive).
As for `CCC(c1nnnn1C1CCCC1)N1CCN(C(=O)c2ccco2)CC1` (stereo unspecified), the growth inhibition was -13.6% under setting [1] and -4.24% (inactive) (S. cerevisiae wild-type growth).
Taken in the same sequence, the figures for `CCCCNC(=O)C1CCCN(S(=O)(=O)c2ccc(S(=O)(=O)NCC(C)C)cc2)C1` (stereo unspecified) were 28.2% and 0.77% (inactive).
As to `Cc1ccc(N2C(=O)CC(Sc3ncn[nH]3)C2=O)cc1` (stereo unspecified), the growth inhibition is 23.8% under setting [1] and 1.62% (inactive) (S. cerevisiae wild-type growth).
Consider `Cc1ccc(S(=O)(=O)N2CCN(S(=O)(=O)N3CCOCC3)CC2)cc1`, for which the growth inhibition is -11.9% under setting [1] and 10.3% (inactive) (S. cerevisiae wild-type growth).
`Cc1ccc(S(=O)(=O)N(C)C2(C)CCS(=O)(=O)C2)cc1` (stereo unspecified): the growth inhibition is 5% under setting [1] and -6.15% (inactive) (S. cerevisiae wild-type growth).
Regarding `CCOc1ccc(-c2nc(C)sc2CC(=O)O)cc1`, the growth inhibition under setting [1] was 14.9% and the growth inhibition (S. cerevisiae wild-type growth) is 16.7% (inactive).
Taken in the same sequence, the figures for `CCn1nccc1C(=O)Nc1ccc(Cl)c(Cl)c1` were -8.33% and 12.8% (inactive).
`CC(C)(CNC(=O)c1cc(=O)[nH]c2ccccc12)N1CCOCC1`: the growth inhibition under setting [1] was -23.8% and the growth inhibition (S. cerevisiae wild-type growth) is -1.08% (inactive).
Taken in the same sequence, the figures for `Cc1cc(NC(=O)CN2CCCC(C)C2)n(-c2nc3ccccc3s2)n1` (stereo unspecified) were -42.9% and -15.7% (inactive).
Taken in the same sequence, the figures for `Cc1[nH][nH]c(=O)c1N=Nc1ccccc1` were 8.33% and 25.8% (inactive).
`CCNC(=O)c1sccc1-n1cccc1`: the growth inhibition reads like this: under setting [1], 12.9%; (S. cerevisiae wild-type growth) 8.21% (inactive).
Taken in the same sequence, the figures for `Cc1ccc(C(=O)N2CCCC2)c(F)c1F` were 20% and 0.21% (inactive).
Regarding `CCOC(=O)C1C(=O)NCC1c1ccccc1` (stereo unspecified), the growth inhibition was 22.1% under setting [1] and 11.5% (inactive) (S. cerevisiae wild-type growth).
Taken in the same sequence, the figures for `COc1ccc(-c2cc(C)nc3nc(N)nn23)cc1` were 13.3% and 1.72% (inactive).
As to `CC/S(CC1CC1(Cl)Cl)=N\S(=O)(=O)c1ccc(C)cc1` (stereo unspecified), the growth inhibition is, setting by setting: under setting [1], 25.5%; (S. cerevisiae wild-type growth) 20.7% (inactive).
Taken in the same sequence, the figures for `c1ccc(CSCCc2ccncc2)cc1` were 20% and 22.3% (inactive).
